In ChEMBL document CHEMBL5705892, “MK-2206, an allosteric Akt inhibitor, enhances antitumor efficacy by standard chemotherapeutic agents or molecular targeted drugs in vitro and in vivo” (Mol Cancer Ther, 2010):
The source made the active and inactive calls. The calls are words filed in the database; no cut-off is given here.

Tests used:
[1] = system: NCI-H460; assay: Synergistic antiproliferative activity against human NCI-H460 cells assessed as combination index at ED50 measured after 72 hrs in presence of doxorubicin by celltiter-glo assay; assay type: functional
[2] = system: HCC1954; assay: Synergistic antiproliferative activity against human HCC1954 cells assessed as combination index at ED90 measured after 96 hrs in presence of lapatinib by celltiter-glo assay; assay type: functional
[3] = system: HCC1954; assay: Synergistic antiproliferative activity against human HCC1954 cells assessed as combination index at ED75 measured after 72 hrs in presence of lapatinib by celltiter-glo assay; assay type: functional
In short: (§1)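 Cells grown in RPMI 1640 with 10% heat-inactivated FBS at 37°C, 5% CO₂. Seeded at 2 to 3 × 10³ per well; drugs added 24 h later. […] Viability read as cellular ATP by CellTiter-Glo. CI calculated by Chou–Talalay from median-effect plots at ED50, ED75 and ED90.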

[4] = system: SK-OV-3; assay: Synergistic antiproliferative activity against human SK-OV-3 cells assessed as combination index at ED75 treated 24 hrs prior to lapatinib and measured after 72 hrs by celltiter-glo assay; assay type: functional; details: time 96 hrs
[5] = system: NCI-H460; assay: Synergistic antiproliferative activity against human NCI-H460 cells assessed as combination index at ED90 measured after 72 hrs in presence of doxorubicin by celltiter-glo assay; assay type: functional
[6] = system: NCI-H1299; assay: Synergistic antiproliferative activity against human NCI-H1299 cells assessed as combination index at ED75 measured after 72 hrs in presence of erlotinib by celltiter-glo assay; assay type: functional
[7] = system: NCI-N87; assay: Synergistic antiproliferative activity against human NCI-N87 cells assessed as combination index at ED50 treated 24 hrs prior to lapatinib and measured after 72 hrs by celltiter-glo assay; assay type: functional; details: time 96 hrs
[8] = system: SK-OV-3; assay: Synergistic antiproliferative activity against human SK-OV-3 cells assessed as combination index at ED90 treated 24 hrs prior to lapatinib and measured after 72 hrs by celltiter-glo assay; assay type: functional; details: time 96 hrs
[9] = system: SK-BR-3; assay: Synergistic antiproliferative activity against human SK-BR-3 cells assessed as combination index at ED90 measured after 96 hrs in presence of lapatinib by celltiter-glo assay; assay type: functional
[10] = system: NCI-H292; assay: Antitumor activity against human NCI-H292 cells xenografted in CD-1 mouse assessed as tumor growth suppression at 360 mg/kg, po administered once a week for 2 weeks and measured twice a week during compound dosing by caliper method; assay type: functional, organism-based
In short: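 Female CD1-nude mice carried s.c. NCI-H292 cells in Matrigel/PBS and were randomized at 0.2 cm³, n = 5. […] MK-2206 (30% Captisol) was given 2 h later at 120 mg/kg po on days 0, 2, 4, 7, 9, 11, or at 360 mg/kg on days 0 and 7. Control received vehicle. Caliper volume twice weekly.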

[11] = target: RAC-alpha serine/threonine-protein kinase (Homo sapiens) (UniProt P31749); assay: Inhibition of AKT in human A-431 cells assessed as reduction in S6 phosphorylation at S240/S244 residues at 5 umol/L measured after 5 hrs in presence of erlotinib by Western blot analysis; assay type: cell-based; details: dose 5.0 µmol/L
Chain of RAC-alpha serine/threonine-protein kinase (Homo sapiens) (P31749 whole entry): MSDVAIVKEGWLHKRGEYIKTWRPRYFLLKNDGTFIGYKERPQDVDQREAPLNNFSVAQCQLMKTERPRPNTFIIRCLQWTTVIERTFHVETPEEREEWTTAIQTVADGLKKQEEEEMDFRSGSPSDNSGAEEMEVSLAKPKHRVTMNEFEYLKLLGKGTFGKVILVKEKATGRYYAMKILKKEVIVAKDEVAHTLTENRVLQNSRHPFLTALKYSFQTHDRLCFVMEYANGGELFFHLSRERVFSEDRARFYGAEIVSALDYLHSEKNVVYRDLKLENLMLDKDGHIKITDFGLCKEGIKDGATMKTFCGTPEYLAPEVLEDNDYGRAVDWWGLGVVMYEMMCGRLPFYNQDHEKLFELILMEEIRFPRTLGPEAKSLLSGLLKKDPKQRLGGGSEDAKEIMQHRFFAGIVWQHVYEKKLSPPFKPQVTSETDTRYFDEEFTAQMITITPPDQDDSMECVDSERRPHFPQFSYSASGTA
In short: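 Cells were lysed in Tris-HCl pH 7.5, 150 mM NaCl, 1% Triton X-100 with protease and phosphatase inhibitors. Lysates were run on SDS-PAGE, transferred to nitrocellulose and probed with phospho-specific antibodies.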

[12] = In vivo inhibition of AKT phosphorylation at S473 residue in human NCI-H292 cells xenografted mouse at 120 mg/kg, po administered as single dose 2 hrs post-erlotinib treatment measured after 12 hrs by Western blot analysis relative to control; assay type: functional
[13] = system: A2780; assay: Synergistic antiproliferative activity against human A2780 cells assessed as combination index at ED50 measured after 72 hrs in presence of carboplatin by celltiter-glo assay; assay type: functional
In short: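 Cells were seeded at 2–3 × 10³ per well in RPMI 1640 with 10% FBS. At 24 h, MK-2206 and the partner drug were added simultaneously at constant concentration ratios spanning each agent's IC₅₀, for 72 h. Growth was read as cellular ATP by CellTiter-Glo. CI was taken from median-effect plots of each agent alone and in combination (Chou–Talalay), at ED₅₀, ED₇₅ and ED₉₀.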

[14] = system: PC-3; assay: Antitumor activity against human PC-3 cells xenografted in CD1 nude mouse assessed as reduction in tumor volume at 120 mg/kg, po administered 3 times per week for 2 weeks and measured during compound dosing by caliper method; assay type: functional, organism-based
In short: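 Male CD1-nude mice received s.c. PC-3 cells and were treated from day 25 after implant, at 0.2 cm³, n = 5. Docetaxel (0.73% ethanol in saline) was given at 5 mg/kg i.v. on day 0. MK-2206 (30% Captisol) was given at 120 mg/kg po on days 1, 3, 5, 8, 10, 12. Caliper volume twice weekly.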

[15] = system: NCI-H460; assay: Synergistic antiproliferative activity against human NCI-H460 cells assessed as combination index at ED75 measured after 72 hrs in presence of 5-FU by celltiter-glo assay; assay type: functional
[16] = system: SK-BR-3; assay: Synergistic antiproliferative activity against human SK-BR-3 cells assessed as combination index at ED50 measured after 72 hrs in presence of docetaxel by celltiter-glo assay; assay type: functional
[17] = system: NCI-H460; assay: Synergistic antiproliferative activity against human NCI-H460 cells assessed as combination index at ED90 measured after 72 hrs in presence of camptothecin by celltiter-glo assay; assay type: functional
[18] = Toxicity in human HCC70 cells xenografted CB17/icr SCID mouse assessed as body weight loss at 120 mg/kg, po administered 3 times per week for 3 weeks starting 2 hrs post-lapatinib treatment and measured during compound dosing; assay type: organism-based; details: in vivo, 504 h
In short: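 HCC70 cells in 50% Matrigel/PBS injected s.c. into flank of female C.B-17/ICR-scid mice; dosing began after 3 wk, groups randomized at mean tumour 0.2 cm³ (n = 5). Lapatinib 100 mg/kg p.o. in distilled water, 5 d/wk for 3 wk; MK-2206 in 30% Captisol p.o. 3×/wk for 3 wk, given 2 h after lapatinib. Body weight and physical signs monitored throughout.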

[19] = system: HCC827; assay: Synergistic antiproliferative activity against human HCC827 cells assessed as combination index at ED75 measured after 72 hrs in presence of erlotinib by celltiter-glo assay; assay type: functional; in short: as §1
[20] = system: HCC1954; assay: Synergistic antiproliferative activity against lapatinib pretreated human HCC1954 cells assessed as combination index at ED50 measured after 72 hrs by celltiter-glo assay; assay type: functional
[21] = system: NCI-N87; assay: Synergistic antiproliferative activity against human NCI-N87 cells assessed as combination index at ED50 measured after 96 hrs in presence of lapatinib by celltiter-glo assay; assay type: functional
[22] = system: A2780; assay: Cell cycle arrest in human A2780 cells assessed as increase in accumulation of cells at sub-G1 phase at 0.12 to 3 umol/L measured after 72 hrs in presence of carboplatin by propidium iodide staining based flow cytometry relative to control; assay type: functional; details: dose 0.12-3 µmol/L, at 0.12 to 3 µM
[23] = system: MDA-MB-231; assay: Synergistic antiproliferative activity against human MDA-MB-231 cells assessed as combination index at ED90 measured after 72 hrs in presence of docetaxel by celltiter-glo assay; assay type: functional; in short: as §1
[24] = system: NCI-H460; assay: Synergistic antiproliferative activity against human NCI-H460 cells assessed as combination index at ED90 measured after 72 hrs in presence of 5-FU by celltiter-glo assay; assay type: functional

Cl.NC1(c2ccc(-c3nc4ccn5c(=O)[nH]nc5c4cc3-c3ccccc3)cc2)CCC1
CI50 [1]: 0.27 | CI90 [2]: 0.18 | CI75 [3]: 0.13 | CI75 [4]: 0.18 | CI90 [5]: 0.17 | CI75 [6]: 0.31 | CI50 [7]: 0.18 | CI90 [8]: 0.18 | CI90 [9]: 0.18 | Activity [10]: Active | inhibition [11]: Active | inhibition in vivo at 120 mg/kg [12]: 79.9% | CI50 [13]: 0.49 | Activity [14]: Active | CI75 [15]: 0.45 | CI50 [16]: 0.8 | CI90 [17]: 0.63 | Activity [18]: Non-Toxic | CI75 [19]: 0.18 | CI50 [20]: 0.18 | CI50 [21]: 0.18 | Activity [22]: >40% | CI90 [23]: 0.7 | CI90 [24]: 0.54
